In brackets after ≈: the same amount, converted by molar mass. Each block holds one compound with its values, some of them ahead of it. Activity calls are given as the source filed them. The rule behind the calls is not given here.
Legend:
[1] = biological target: Cytochrome P450 3A4 (Homo sapiens, UniProt P08684); assay: Inhibition of CYP3A4 (unknown origin); type: ADME
[2] = biological target: Voltage-gated inwardly rectifying potassium channel KCNH2 (Homo sapiens, UniProt Q12809); assay: Inhibition of human ERG
Sequence of Voltage-gated inwardly rectifying potassium channel KCNH2 (Q12809 whole entry): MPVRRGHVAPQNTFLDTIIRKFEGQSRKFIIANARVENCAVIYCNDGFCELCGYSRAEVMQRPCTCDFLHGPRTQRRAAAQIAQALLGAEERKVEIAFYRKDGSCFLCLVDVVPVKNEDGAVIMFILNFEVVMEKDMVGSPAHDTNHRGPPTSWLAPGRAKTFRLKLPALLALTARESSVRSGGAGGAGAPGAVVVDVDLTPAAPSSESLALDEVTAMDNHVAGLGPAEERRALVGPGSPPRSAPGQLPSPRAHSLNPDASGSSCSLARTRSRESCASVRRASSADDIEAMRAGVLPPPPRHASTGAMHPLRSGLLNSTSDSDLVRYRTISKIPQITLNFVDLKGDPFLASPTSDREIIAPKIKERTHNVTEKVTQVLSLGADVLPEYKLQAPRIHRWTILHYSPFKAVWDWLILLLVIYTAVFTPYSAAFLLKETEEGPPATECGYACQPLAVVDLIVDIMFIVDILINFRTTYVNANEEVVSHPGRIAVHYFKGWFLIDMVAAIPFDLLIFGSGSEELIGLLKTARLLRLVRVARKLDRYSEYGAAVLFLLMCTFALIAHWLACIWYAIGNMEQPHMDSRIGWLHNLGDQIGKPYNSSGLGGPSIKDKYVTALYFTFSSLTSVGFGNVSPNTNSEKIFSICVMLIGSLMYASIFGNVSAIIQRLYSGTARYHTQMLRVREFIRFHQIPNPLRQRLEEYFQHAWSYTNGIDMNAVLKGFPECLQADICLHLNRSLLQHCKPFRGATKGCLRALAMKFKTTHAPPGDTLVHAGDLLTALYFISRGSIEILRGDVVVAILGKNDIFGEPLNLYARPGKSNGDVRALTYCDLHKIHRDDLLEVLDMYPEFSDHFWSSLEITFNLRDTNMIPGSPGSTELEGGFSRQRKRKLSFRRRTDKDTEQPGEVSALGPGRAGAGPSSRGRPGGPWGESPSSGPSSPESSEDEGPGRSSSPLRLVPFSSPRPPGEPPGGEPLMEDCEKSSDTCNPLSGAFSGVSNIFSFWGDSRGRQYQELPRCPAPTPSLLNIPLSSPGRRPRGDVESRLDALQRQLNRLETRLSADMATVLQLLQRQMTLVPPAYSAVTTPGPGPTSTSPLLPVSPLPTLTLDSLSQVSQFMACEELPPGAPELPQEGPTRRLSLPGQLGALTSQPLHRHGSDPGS

[3] = biological target: Mitogen-activated protein kinase 1 (Homo sapiens, UniProt P28482); assay: Inhibition of human ERK2 preincubated for 15 mins followed by addition of IMAP peptide substrate and ATP measured after 60 mins by IMAP-FP assay
Sequence of Mitogen-activated protein kinase 1 (P28482 whole entry): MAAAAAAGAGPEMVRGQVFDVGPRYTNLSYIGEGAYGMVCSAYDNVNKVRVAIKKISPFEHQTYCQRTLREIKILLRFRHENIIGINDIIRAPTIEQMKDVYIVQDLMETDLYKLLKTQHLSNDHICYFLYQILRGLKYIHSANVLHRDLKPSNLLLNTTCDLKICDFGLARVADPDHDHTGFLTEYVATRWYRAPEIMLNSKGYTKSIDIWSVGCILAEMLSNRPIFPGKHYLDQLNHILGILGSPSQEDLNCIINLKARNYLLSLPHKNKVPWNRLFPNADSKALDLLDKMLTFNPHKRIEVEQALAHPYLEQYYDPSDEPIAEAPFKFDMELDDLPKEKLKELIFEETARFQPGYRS
How it was run: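 Final: 0.5 nM hERK2, 900 nM unlabeled + 80 nM labeled peptide, 30 µM ATP; 60 min, quenched with IMAP beads in binding buffer with 24 mM NaCl, read by fluorescence polarization after 60 min.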

[4] = Inhibition of ERK in human A375SM cells harboring BRAF V600E mutant assessed as inhibition of RSK phosphorylation measured after 4 hrs by mesoscale electrochemiluminescent sandwich assay; type: cell-based; conditions: A375-SM
How it was run: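 A375SM (BRAF V600E melanoma) cells, 10,000 per well, treated 4 h; lysed 20 min at 4 °C in Tris/NaCl/EGTA/EDTA/Triton/NaF buffer with protease and phosphatase inhibitors. Lysate captured with biotin anti-RSK1 on streptavidin MSD plate, detected with SULFO-TAG anti-pRSK (pThr359/Ser363) overnight at 4 °C; electrochemiluminescence read. IC50 from 11-point titration.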

[5] = Inhibition of ERK (unknown origin) assessed as inhibition of RSK phosphorylation; parameters: species or system Homo sapiens
[6] = biological target: Dual specificity mitogen-activated protein kinase kinase; MEK1/2 (Homo sapiens, UniProt P36507+Q02750); assay: Inhibition of MEK in human A375 cells assessed as inhibition of ERK phosphorylation; type: cell-based
[7] = system: A375-SM; assay: Antiproliferative activity against human A375SM cells harboring BRAF V600E mutant measured after 96 hrs by Cell Titer-Glo assay; type: functional, cell-based
How it was run: (§1)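 Cells in DMEM/10 mM HEPES/10% FBS added after compound, incubated 96 h at 37 °C, 5% CO2; equilibrated 15 min at room temperature, viability by CellTiter-Glo luminescence. IC50 from 10-point, 3-fold titration curves.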

[8] = Solubility in human FaSSIF at pH 6.5; type: physicochemical
How it was run: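 Solubility measured in human fasted-state simulated intestinal fluid at pH 6.5.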

[9] = system: CHL-1; assay: Antiproliferative activity against human CHL-1 cells measured after 96 hrs by Cell Titer-Glo assay; type: functional, cell-based; conditions: CHL-1, 96 h; how it was run: as §1
[10] = species on record: Homo sapiens; assay: Selectivity ratio, ratio of IC50 for recombinant human GST-tagged ERK2 expressed in Escherichia coli to IC50 for BRAF (unknown origin)
How it was run: (§2)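 Kinase counter-screen using a coupled format: the kinase's effect was read as activity of downstream ERK. Fold selectivity is the kinase IC50 relative to the IC50 from the Invitrogen ERK2 assay.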

[11] = species on record: Homo sapiens; assay: Selectivity ratio, ratio of IC50 for recombinant human GST-tagged ERK2 expressed in Escherichia coli to IC50 for ERK1 (unknown origin)
How it was run: (§3)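 Part of a counter-screen panel of 101 kinases. Fold selectivity is each kinase's IC50 relative to the IC50 from the Invitrogen ERK2 assay.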

[12] = species on record: Homo sapiens; assay: Selectivity ratio, ratio of IC50 for recombinant human GST-tagged ERK2 expressed in Escherichia coli to IC50 for FLT4 (unknown origin); how it was run: as §3
[13] = species on record: Homo sapiens; assay: Selectivity ratio, ratio of IC50 for recombinant human GST-tagged ERK2 expressed in Escherichia coli to IC50 for MEK1 (unknown origin); how it was run: as §2
[14] = species on record: Homo sapiens; assay: Selectivity ratio, ratio of IC50 for recombinant human GST-tagged ERK2 expressed in Escherichia coli to IC50 for MEK2 (unknown origin); how it was run: as §3
[15] = species on record: Homo sapiens; assay: Selectivity ratio, ratio of IC50 for recombinant human GST-tagged ERK2 expressed in Escherichia coli to IC50 for MELK (unknown origin); how it was run: as §3
[16] = species on record: Homo sapiens; assay: Selectivity ratio, ratio of IC50 for recombinant human GST-tagged ERK2 expressed in Escherichia coli to IC50 for PDGFRalpha D842V mutant (unknown origin); how it was run: as §3
[17] = species on record: Homo sapiens; assay: Selectivity ratio, ratio of IC50 for recombinant human GST-tagged ERK2 expressed in Escherichia coli to IC50 for PDGFRalpha V561D mutant (unknown origin); how it was run: as §3
[18] = Dose normalized AUC in rat at 0.5 mg/kg, iv; type: ADME, organism-based; conditions: in vivo
[19] = Plasma clearance in rat at 0.5 mg/kg, iv; type: ADME, organism-based
How it was run: (§4)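 Rats dosed IV at 0.5 mg/kg as solution in PEG400:H2O (60:40 v/v).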

[20] = Volume of distribution at steady state in rat at 0.5 mg/kg, iv; type: ADME, organism-based; conditions: in vivo, read-out: Vdss; how it was run: as §4
[21] = Half life in rat at 0.5 mg/kg, iv; type: ADME, organism-based; conditions: in vivo; how it was run: as §4
[22] = Oral bioavailability in rat at 1 mg/kg; type: ADME, organism-based; conditions: in vivo
How it was run: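 Rats dosed PO at 1 mg/kg as solution in PEG400:H2O (60:40 v/v).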

[23] = Protein binding in rat plasma; type: ADME, cell-free; conditions: read-out: PPB (converted)
[24] = Cmax in mouse xenografted with human A375SM cells at 25 mg/kg, po bid measured on day 20; type: ADME, organism-based; parameters: dose 25 mg/kg, route oral; conditions: in vivo
How it was run: (§5)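 Mice bearing A375SM xenografts dosed orally in PEG300:H2O (50:50 v/v) at 25 or 50 mg/kg BID or 100 mg/kg QD for 20 days, vehicle arm for comparison; tumor volume followed versus vehicle. Plasma exposure (AUC, Cmax, Tmax) measured on day 20.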

[25] = AUC in mouse xenografted with human A375SM cells at 25 mg/kg, po bid measured on day 20; type: ADME, organism-based; conditions: in vivo; how it was run: as §5
[26] = AUC in mouse xenografted with human A375SM cells at 50 mg/kg, po bid measured on day 20; type: ADME, organism-based; conditions: in vivo; how it was run: as §5
[27] = AUC in mouse xenografted with human A375SM cells at 100 mg/kg, po qd measured on day 20; type: ADME, organism-based; conditions: in vivo; how it was run: as §5
[28] = Cmax in mouse xenografted with human A375SM cells at 50 mg/kg, po bid measured on day 20; type: ADME, organism-based; parameters: dose 50 mg/kg, route oral; conditions: in vivo; how it was run: as §5
[29] = Cmax in mouse xenografted with human A375SM cells at 100 mg/kg, po qd measured on day 20; type: ADME, organism-based; parameters: dose 100 mg/kg, route oral; conditions: in vivo; how it was run: as §5
[30] = Tmax in mouse xenografted with human A375SM cells at 25 mg/kg, po bid; type: ADME, organism-based; conditions: in vivo; how it was run: as §5
[31] = Tmax in mouse xenografted with human A375SM cells at 50 mg/kg, po bid; type: ADME, organism-based; conditions: in vivo; how it was run: as §5
[32] = Tmax in mouse xenografted with human A375SM cells at 100 mg/kg, po qd; type: ADME, organism-based; conditions: in vivo; how it was run: as §5
[33] = system: A375-SM; assay: Antitumor activity against human A375SM cells xenografted in mouse assessed as tumor growth inhibition at 25 mg/kg, po administered bid for 20 days measured after final dosage relative to vehicle treated control; type: functional; conditions: 480 h, read-out: TGI; how it was run: as §5
[34] = system: A375-SM; assay: Antitumor activity against human A375SM cells xenografted in mouse assessed as tumor regression at 50 mg/kg, po administered bid for 20 days measured after final dosage relative to vehicle treated control; type: functional; how it was run: as §5
[35] = system: A375-SM; assay: Antitumor activity against human A375SM cells xenografted in mouse assessed as tumor regression at 100 mg/kg, po administered qd for 20 days measured after final dosage relative to vehicle treated control; type: functional; how it was run: as §5
[36] = system: A375-SM; assay: Antitumor activity against human A375SM cells xenografted in mouse assessed as tumor regression compound administered orally for 20 days measured after final dosage relative to vehicle treated control; type: functional
[37] = system: Mus musculus; assay: In vivo inhibition of ERK in mouse xenografted with human A375SM cells assessed as inhibition RSK phosphorylation at 100 mg/kg, po administered qd for 20 days measured after 2 to 24 hrs post final dosage; type: functional, organism-based
How it was run: (§6)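 A375SM xenograft mice given 100 mg/kg QD orally in PEG300:H2O (50:50 v/v) for 20 days; after final dose on day 20, blood taken at several time points from this arm and vehicle arm for compound exposure and pRSK and pERK levels.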

[38] = system: Mus musculus; assay: In vivo inhibition of MEK in mouse xenografted with human A375SM cells assessed as inhibition ERK phosphorylation at 100 mg/kg, po administered qd for 20 days measured after 2 to 24 hrs post final dosage; type: functional, organism-based; how it was run: as §6
[39] = Plasma concentration in mouse xenografted with human A375SM cells at 100 mg/kg, po administered qd for 20 days measured after 2 hrs of final dose; type: ADME, organism-based; how it was run: as §6
[40] = Plasma concentration in mouse xenografted with human A375SM cells at 100 mg/kg, po administered qd for 20 days measured after 6 hrs of final dose; type: ADME, organism-based; how it was run: as §6
[41] = Plasma concentration in mouse xenografted with human A375SM cells at 100 mg/kg, po administered qd for 20 days measured after 8 hrs of final dose; type: ADME, organism-based; how it was run: as §6
[42] = Plasma concentration in mouse xenografted with human A375SM cells at 100 mg/kg, po administered qd for 20 days measured after 12 hrs of final dose; type: ADME, organism-based; how it was run: as §6
[43] = Plasma concentration in mouse xenografted with human A375SM cells at 100 mg/kg, po administered qd for 20 days measured after 24 hrs of final dose; type: ADME, organism-based; how it was run: as §6
[44] = Inhibition of ERK human A375 cells assessed as inhibition of RSK phosphorylation measured after 4 hrs by mesoscale electrochemiluminescent sandwich assay; conditions: A-375, 4 h

Sequence of Cytochrome P450 3A4 (P08684 whole entry): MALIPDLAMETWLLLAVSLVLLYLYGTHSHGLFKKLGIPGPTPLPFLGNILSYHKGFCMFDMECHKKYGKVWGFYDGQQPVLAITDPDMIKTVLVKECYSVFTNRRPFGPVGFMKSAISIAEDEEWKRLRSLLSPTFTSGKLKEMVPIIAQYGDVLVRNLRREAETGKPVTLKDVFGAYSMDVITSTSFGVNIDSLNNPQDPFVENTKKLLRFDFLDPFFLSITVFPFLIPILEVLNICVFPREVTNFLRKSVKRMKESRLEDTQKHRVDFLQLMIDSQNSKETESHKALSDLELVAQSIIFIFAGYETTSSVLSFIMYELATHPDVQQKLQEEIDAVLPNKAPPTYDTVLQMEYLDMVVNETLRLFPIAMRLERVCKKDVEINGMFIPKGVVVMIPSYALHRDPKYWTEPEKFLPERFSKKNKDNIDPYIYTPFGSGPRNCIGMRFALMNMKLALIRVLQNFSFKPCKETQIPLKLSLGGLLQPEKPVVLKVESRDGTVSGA

- IC50 [1]: 29000 nM
- IC50 [3]: 0.3 nM
- IC50 [4]: 97 nM
SMILES: C[C@@H](NC(=O)Nc1cc2[nH]nc(-c3ccnc(F)c3)c2cn1)c1ccccc1
- IC50 [2]: > 20000 nM

- IC50 [3]: 2400 nM
SMILES: Cc1cc(-c2n[nH]c3cc(NS(=O)(=O)NCc4ccccc4)ncc23)ccn1

- IC50 [1]: 3900 nM
- IC50 [3]: 0.2 nM
- IC50 [5]: 77 nM
- IC50 [6]: > 10000 nM
- IC50 [7]: 43 nM
- solubility [8]: 18 µM (≈ 6.7 µg/mL)
- IC50 [4]: 70 nM
- Ratio IC50 [10]: < 100
- Ratio IC50 [11]: < 100
- Ratio IC50 [12]: < 100
- Ratio IC50 [13]: < 100
- Ratio IC50 [14]: < 100
- Ratio IC50 [15]: < 100
- Ratio IC50 [16]: < 100
- Ratio IC50 [17]: < 100
- AUC/dose [18]: 1.3 µM·h/mg/kg
- clearance [19]: 35 mL/min/kg
- Vd [20]: 1.7 L/kg
- half-life [21]: 0.7 h
- bioavailability [22]: 12%
- fraction unbound [23]: 0.012
- Cmax [24]: 12 µM
- AUC [25]: 95 µM·h
- AUC [26]: 240 µM·h
- AUC [27]: 320 µM·h
- Cmax [28]: 23 µM
- Cmax [29]: 27 µM
- Tmax [30]: 11 h
- Tmax [31]: 11 h
- Tmax [32]: 4 h
- concentration at 2 h [39]: 20 µM
- concentration at 6 h [40]: 5.2 µM
- concentration at 8 h [41]: 6.7 µM
- concentration at 12 h [42]: 1.6 µM
- concentration at 24 h [43]: 0.1 µM
SMILES: Cc1cc(-c2n[nH]c3cc(NC(=O)N[C@H](C)c4ccccc4)ncc23)ccn1
- IC50 [2]: > 20000 nM
- IC50 [9]: 1300 nM
- inhibition in vivo at 25 mg/kg [33]: 82%
- Activity [34]: 47%
- Activity [35]: 42%
- Activity [36]: Dose-dependent effect
- inhibition [37]: Active
- inhibition [38]: inactive

- IC50 [3]: 0.9 nM
- IC50 [4]: 810 nM
SMILES: Cc1cc(-c2n[nH]c3cc(NC(=O)N[C@H](C)c4ccccc4)ncc23)cnn1

- IC50 [4]: > 10000 nM
SMILES: Cc1cc(-c2n[nH]c3cc(NC(=O)Nc4ccccc4)ncc23)ccn1

- IC50 [44]: 1800 nM
SMILES: Cc1cc(-c2n[nH]c3cc(NC(=O)N[C@@H](C)c4ccccc4)ncc23)ccn1

- IC50 [3]: 2 nM
- IC50 [4]: 350 nM
SMILES: CCCc1n[nH]c2cc(NC(=O)N[C@H](C)c3ccccc3)ncc12

- IC50 [3]: 56 nM
SMILES: Cc1cc(-c2n[nH]c3cc(Nc4nccs4)ncc23)ccn1

- IC50 [3]: 4 nM
- IC50 [4]: 810 nM
SMILES: C[C@@H](NC(=O)Nc1cc2[nH]nc(C3CCCC3)c2cn1)c1ccccc1

- IC50 [3]: 0.9 nM
- IC50 [4]: 300 nM
SMILES: COc1cc(-c2n[nH]c3cc(NC(=O)N[C@H](C)c4ccccc4)ncc23)ccn1

- IC50 [5]: 57 nM
- IC50 [7]: 39 nM
- solubility [8]: 38 µM (≈ 22.3 µg/mL)
SMILES: O=C(Nc1ccc2[nH]nc(-c3ccncc3)c2c1)[C@@H]1CCN(CC(=O)N2CCN(c3ccc(-c4ncccn4)cc3)CC2)C1

Source: ChEMBL document CHEMBL4425122, “Discovery of 1-(1H-Pyrazolo[4,3-c]pyridin-6-yl)urea Inhibitors of Extracellular Signal-Regulated Kinase (ERK) for the Treatment of Cancers” (J Med Chem, 2016)
